Source: ChEMBL document CHEMBL5356984 (RSC Med Chem, 2023)
Active and inactive are the calls of the source. No cut-off for these calls is given here.

How the values were obtained:
SK-BR-3 [1] = assay: Antiproliferative activity against human SK-BR-3 cells assessed as inhibition of cell viability measured after 48 hrs by MTT assay; type: functional, cell-based; conditions: SK-BR-3, 48 h
How it was run: (§1)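 MTT cell viability read-out; IC50 obtained by non-linear regression of concentration–response data; values are mean ± SD of three independent experiments.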

SK-BR-3 [2] = assay: Induction of apoptosis in human SK-BR-3 cells assessed as late apoptotic cells at 5 uM incubated for 36 hrs by Annexin V/PI staining based flow cytometry (reference value: 4.95 %); type: functional
MCF7 [3] = assay: Antiproliferative activity against human MCF7 cells assessed as inhibition of cell viability measured after 48 hrs by MTT assay; type: functional, cell-based; conditions: MCF7, 48 h; how it was run: as §1
MCF7 [4] = assay: Effect on HSP70 level in human MCF7 cells at 10 uM incubated for 36 hrs by DAPI staining based immunofluorescence analysis; type: functional, cell-based
How it was run: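 Cells treated 36 h with DMSO vehicle control, then fixed with 4% paraformaldehyde 15 min, permeabilized with 0.2% Triton X-100 5 min, blocked with 3% BSA 15 min; primary antibody then fluorescent secondary antibody, each 1 h at room temperature; HSP70 green, HSF-1 red, nuclei DAPI; imaged by fluorescence microscopy.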

HCC1806 = assay: Antiproliferative activity against human HCC1806 cells assessed as inhibition of cell viability measured after 48 hrs by MTT assay; type: functional, cell-based; conditions: HCC1806, 48 h; how it was run: as §1
MCF7 [5] = assay: Induction of apoptosis in human MCF7 cells assessed as late apoptotic cells at 10 uM incubated for 36 hrs by Annexin V/PI staining based flow cytometry (reference value: 6.02 %); type: functional
Heat shock protein HSP90 [6] = target: T1, Heat shock protein HSP90 (Homo sapiens, UniProt P07900+P08238); assay: Inhibition of HSP90 in human MCF7 cells assessed as decrease in HER2 level at 5 to 20 uM incubated for 48 hrs by Western blot analysis; type: cell-based; conditions: dose 5-20 µM
How it was run: (§2)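 MCF-7 or SKBr3 cells were exposed for 48 h, then trypsinised, PBS-washed and lysed in RIPA buffer with phosphatase and protease inhibitors. Cleared lysate (14 000 rpm, 4 °C, 15 min) was BCA-quantified, and 20 µg protein was run on SDS-PAGE and blotted. Blots were blocked in 5% milk, incubated with primary antibodies (1:1000) overnight at 4 °C, then HRP secondary, and developed by ECL. GAPDH (1:10000) was the loading control.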

Heat shock protein HSP90 [7] = target: T1, Heat shock protein HSP90; assay: Inhibition of HSP90 in human SK-BR-3 cells assessed as decrease in AKT level at 5 to 20 uM incubated for 48 hrs by Western blot analysis; type: cell-based; conditions: dose 5-20 µM; how it was run: as §2
SK-BR-3 [8] = assay: Induction of apoptosis in human SK-BR-3 cells assessed as early apoptotic cells at 10 uM incubated for 36 hrs by Annexin V/PI staining based flow cytometry (reference value: 2.73 %); type: functional
MCF7 [9] = assay: Induction of apoptosis in human MCF7 cells assessed as increase in cleaved PARP level at 10 to 20 uM incubated for 48 hrs by Western blot analysis; type: functional, cell-based; conditions: dose 10-20 µM
How it was run: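 Cells exposed 48 h (DMSO vehicle control); trypsinized, lysed in RIPA with phosphatase/protease inhibitors; 20 μg protein on SDS-PAGE, blotted, blocked 5% milk 1 h; primary antibodies 1:1000 overnight at 4 °C, GAPDH 1:10000 as loading control; HRP secondary 1:1000–1:5000; ECL detection.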

`CN1CCN(/C=C/C(=O)/C=C/c2cccc(O[Si](C)(C)C(C)(C)C)c2)CC1` gave an IC50 (SK-BR-3 [1]) of 12.1 µM, an Activity (SK-BR-3 [2]) of 5.82% and an IC50 (MCF7 [3]) of 7.85 µM. The Activity (MCF7 [4]) was “inactive”, the IC50 (HCC1806) was 10.1 µM and the Activity (MCF7 [5]) was 21.7%. For the same compound, the inhibition (Heat shock protein HSP90 [6]) was “Active”, the inhibition (Heat shock protein HSP90 [7]) was “Active” and the Activity (SK-BR-3 [8]) was 3.01%. The Activity (MCF7 [9]) was “Active”.
